Results: ChEMBL document CHEMBL4020828, “Design and Syntheses of Highly Potent Teixobactin Analogues against Staphylococcus aureus, Methicillin-Resistant Staphylococcus aureus (MRSA), and Vancomycin-Resistant Enterococci (VRE) in Vitro and in Vivo” (J Med Chem, 2018)
Converted amounts (≈) assume the structure as drawn. The source made the active and inactive calls. The calls are words filed in the database; no cut-off is given here.

Columns and labels:
[1] = test system: Staphylococcus saprophyticus; assay: Antibacterial activity against Staphylococcus saprophyticus ATCC BAA 750 after 24 hrs; format: functional; conditions: ATCC BAA 750, 24 h
Staphylococcus aureus [2] = assay: Antibacterial activity against methicillin-resistant Staphylococcus aureus ATCC 700699 after 24 hrs; format: functional; conditions: ATCC 700699, 24 h
[3] = test system: Staphylococcus saprophyticus; assay: Antibacterial activity against Staphylococcus saprophyticus ATCC 15305 after 24 hrs; format: functional; conditions: ATCC 15305, 24 h
Staphylococcus aureus [4] = assay: Antibacterial activity against Staphylococcus aureus ATCC 29213 infected in C57BL6 mouse cornea assessed as decrease in bacterial load/tissue at 0.3% administered tropically 2 times on day 1, 4 times on day 2 and 2 times on day 3 starting from 6 hrs post infection measured 48 hrs post last dose; format: functional; design: scale not given: the % may be the effect or the level left
How it was run: (§1)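 Mouse corneal epithelium scratched with a scalpel, then infected with 15 µl of 6×10⁶ CFU/ml S. aureus ATCC 29213. From 6 h p.i., 15 µl of PBS vehicle, 0.3% w/v peptide in PBS or 0.3% moxifloxacin was applied, 8 doses total. Outcomes were slit-lamp examination, AS-OCT corneal thickness and CFU counts of harvested corneas (mean log₁₀ CFU/tissue ± SEM).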

Enterococcus faecalis [5] = assay: Antibacterial activity against vancomycin-resistant Enterococcus faecalis ATCC 29212 after 24 hrs; format: functional; conditions: ATCC 29212, 24 h
Staphylococcus aureus [6] = assay: Antibacterial activity against methicillin-resistant Staphylococcus aureus isolate 42412 after 24 hrs; format: functional; conditions: isolate 42412, 24 h
Enterococcus faecalis [7] = assay: Antibacterial activity against vancomycin-resistant Enterococcus faecalis isolate 1001 after 24 hrs; format: functional; conditions: isolate 1001, 24 h
Staphylococcus aureus [8] = assay: Bactericidal activity against methicillin-resistant Staphylococcus aureus ATCC 700699 after 24 hrs; format: functional
[9] = Cytotoxicity against human primary HDF assessed as effect on cell morphology at 15.62 to 250 ug/ml after 24 hrs by rhodamine-phalloidin/Hoechst 33342 staining-based fluorescence microscopic method
How it was run: (§2)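 After 24 h peptide exposure, cells were fixed and stained with rhodamine-phalloidin (actin), Alexa Fluor 488 anti-α-tubulin and Hoechst 33342 (nuclei). They were then imaged by automated high-content microscopy. Nocodazole (10 µg/ml) served as toxicity control. Representative images shown at 62.5 µg/ml.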

Staphylococcus aureus [10] = assay: Bactericidal activity against Staphylococcus aureus 4299 after 24 hrs; format: functional
Pseudomonas aeruginosa = assay: Antibacterial activity against Pseudomonas aeruginosa after 24 hrs; format: functional
Enterococcus faecalis [11] = assay: Antibacterial activity against vancomycin-resistant Enterococcus faecalis isolate 1004 after 24 hrs; format: functional; conditions: isolate 1004, 24 h
[12] = Cytotoxicity against human primary HDF assessed as cell viability at 15.62 to 250 ug/ml after 24 hrs by MTS assay relative to control; format: cell-based; conditions: primary HDF cells, read-out: Activity
How it was run: (§3)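 Cells exposed 24 h to peptide at 15.62–250 µg/ml, prepared fresh in culture medium from a 500 µg/ml stock. Controls were DMSO (0.1% v/v) or nocodazole (5 µg/ml in DMSO). Metabolic activity was read by MTS viability assay. Mean ± SEM of three independent triplicate experiments.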

Staphylococcus aureus [13] = assay: Bactericidal activity against Staphylococcus aureus ATCC 29213 after 24 hrs; format: functional
Staphylococcus aureus [14] = assay: Ratio of MBC to MIC for Staphylococcus aureus 4299; format: functional
[15] = test system: Staphylococcus epidermidis; assay: Antibacterial activity against Staphylococcus epidermidis 12228 after 24 hrs; format: functional; conditions: Staphylococcus epidermidis, 12228, 24 h
Staphylococcus aureus [16] = assay: Antibacterial activity against Staphylococcus aureus ATCC 29213 at 5 to 20 times MIC after 24 hrs; format: functional
[17] = test system: Bacillus subtilis (Bacillus subtilis); assay: Antibacterial activity against Bacillus subtilis ATCC 6633 after 24 hrs; conditions: ATCC 6633, 24 h
Enterococcus faecalis [18] = assay: Antibacterial activity against vancomycin-resistant Enterococcus faecalis isolate 1008 after 24 hrs; format: functional; conditions: isolate 1008, 24 h
Enterococcus faecalis [19] = assay: Antibacterial activity against vancomycin-resistant Enterococcus faecalis isolate 1002 after 24 hrs; format: functional; conditions: isolate 1002, 24 h
[20] = Cytotoxicity against human primary HDF assessed as cytoskeleton or nuclear disruption at 15.62 to 250 ug/ml after 24 hrs by rhodamine-phalloidin/Hoechst 33342 staining-based fluorescence microscopic method; format: cell-based; how it was run: as §2
Staphylococcus aureus [21] = assay: Antibacterial activity against methicillin-resistant Staphylococcus aureus isolate 1003 after 24 hrs; format: functional; conditions: isolate 1003, 24 h
Staphylococcus aureus [22] = assay: Antibacterial activity against Staphylococcus aureus ATCC 29213 infected in C57BL6 mouse cornea assessed as decrease in corneal infiltrates at 0.3% administered tropically 2 times on day 1, 4 times on day 2 and 2 times on day 3 starting from 6 hrs post infection measured 48 hrs post last dose by slit-lamp photography; format: functional; how it was run: as §1
Staphylococcus aureus [23] = assay: Antibacterial activity against Staphylococcus aureus ATCC 29213 infected in C57BL6 mouse cornea assessed as mean corneal thickness at 0.3% administered tropically 2 times on day 1, 4 times on day 2 and 2 times on day 3 starting from 6 hrs post infection measured 48 hrs post last dose by AS-OCT method (reference value: 186.2 +/- 17.5 micrometer); format: functional; how it was run: as §1
[24] = test system: Staphylococcus saprophyticus; assay: Antibacterial activity against Staphylococcus saprophyticus ATCC 49907 after 24 hrs; format: functional; conditions: ATCC 49907, 24 h
Bacillus cereus = assay: Antibacterial activity against Bacillus cereus ATCC 11788 after 24 hrs; format: functional; conditions: ATCC 11788, 24 h
Staphylococcus aureus [25] = assay: Antibacterial activity against methicillin-resistant Staphylococcus aureus ATCC 33591 at 5 to 20 times MIC after 24 hrs; format: functional
A549 [26] = assay: Cytotoxicity against human A549 cells assessed as cytoskeleton or nuclear disruption at 15.62 to 250 ug/ml after 24 hrs by rhodamine-phalloidin/Hoechst 33342 staining-based fluorescence microscopic method; format: cell-based; conditions: a549, 24 h; how it was run: as §2
Staphylococcus aureus [27] = assay: Antibacterial activity against Staphylococcus aureus ATCC 29213 infected in C57BL6 mouse cornea assessed as decrease in conjunctival chemosis at 0.3% administered tropically 2 times on day 1, 4 times on day 2 and 2 times on day 3 starting from 6 hrs post infection measured 48 hrs post last dose by slit-lamp photography; format: functional; how it was run: as §1
Staphylococcus aureus [28] = assay: Antibacterial activity against Staphylococcus aureus ATCC 29213 infected in C57BL6 mouse cornea assessed as mean corneal thickness at 0.3% administered tropically 2 times on day 1, 4 times on day 2 and 2 times on day 3 starting from 6 hrs post infection measured 24 hrs post last dose by AS-OCT method (reference value: 151.7 +/- 12.7 micrometer); format: functional; how it was run: as §1
Staphylococcus aureus [29] = assay: Antibacterial activity against methicillin-resistant Staphylococcus aureus ATCC 33591 after 24 hrs; format: functional; conditions: ATCC 33591, 24 h
Oryctolagus cuniculus = assay: Toxicity in New Zealand white rabbit corneal-damage model assessed as effect on wound healing at 0.3% administered 4 times a day tropically for 10 days by fluorescein staining-based slit-lamp biomicroscopy; conditions: in vivo, topical_or_ocular, 240 h
How it was run: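 Rabbit cornea circularly debrided, then 50 µl of 0.3% (w/v) peptide applied topically 4 times/day. Vehicle (PBS) served as control, 2 eyes PBS versus 4 eyes treated. Re-epithelialization and wound closure followed over time by fluorescein staining and slit-lamp biomicroscopy.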

Staphylococcus aureus [30] = assay: Antibacterial activity against Staphylococcus aureus ATCC 29213 after 24 hrs; format: functional; conditions: ATCC 29213, 24 h
Enterococcus faecalis [31] = assay: Antibacterial activity against vancomycin-resistant Enterococcus faecalis ATCC 700802 after 24 hrs; format: functional; conditions: ATCC 700802, 24 h
Staphylococcus aureus [32] = assay: Antibacterial activity against methicillin-resistant Staphylococcus aureus isolate 21455 after 24 hrs; format: functional; conditions: isolate 21455, 24 h
A549 [33] = assay: Cytotoxicity against human A549 cells assessed as effect on cell morphology at 15.62 to 250 ug/ml after 24 hrs by rhodamine-phalloidin/Hoechst 33342 staining-based fluorescence microscopic method; conditions: a549, 24 h; how it was run: as §2
Staphylococcus aureus [34] = assay: Ratio of MBC to MIC for Staphylococcus aureus ATCC 29213; format: functional
[35] = test system: Staphylococcus saprophyticus; assay: Antibacterial activity against Staphylococcus saprophyticus ATCC 49453 after 24 hrs; format: functional; conditions: ATCC 49453, 24 h
[36] = Cytotoxicity against human A549 cells assessed as cell viability at 15.62 to 250 ug/ml after 24 hrs by MTS assay relative to control; format: cell-based; conditions: read-out: Activity; how it was run: as §3
Staphylococcus aureus [37] = assay: Bactericidal activity against methicillin-resistant Staphylococcus aureus isolate 21455 after 24 hrs; format: functional
Staphylococcus aureus [38] = assay: Bactericidal activity against Staphylococcus aureus ATCC 29213 assessed as log reduction in bacterial load at 0.5 to 1 ug/ml after 8 hrs by time-kill assay; format: functional
[39] = Cytotoxicity against human primary HDF assessed as loss of adhered cells at 5 ug/ml after 24 hrs by MTS assay; format: cell-based
How it was run: (§4)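 A549 lung epithelial cells or primary human dermal fibroblasts exposed 24 h to peptide (15.62–250 µg/ml, dissolved fresh in culture medium). Nocodazole (5 µg/ml in DMSO) served as toxicity control, with 0.1% v/v DMSO as vehicle control. Metabolic activity was read by MTS viability assay. Data are from three independent triplicate experiments, given as mean ± SEM.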

A549 [40] = assay: Cytotoxicity against human A549 cells assessed as loss of adhered cells at 5 ug/ml after 24 hrs by MTS assay; format: cell-based; conditions: a549, 24 h; how it was run: as §4

Structure (SMILES): CC[C@@H](C)[C@@H](NC(=O)[C@@H](CCCNC(=N)N)NC(=O)[C@H](CO)NC(=O)[C@@H](NC(=O)[C@@H](Cc1ccccc1)NC)[C@@H](C)CC)C(=O)N[C@H](C(=O)N[C@@H](CO)C(=O)N[C@H]1C(=O)N[C@@H](C)C(=O)N[C@@H](CC(C)C)C(=O)N[C@@H]([C@@H](C)CC)C(=O)O[C@H]1C)[C@@H](C)CC
- MIC [1]: < 0.0625 µg/mL
- MIC (Staphylococcus aureus [2]): 0.25 µg/mL (≈ 0.203 µM)
- MIC [3]: < 0.0625 µg/mL
- Activity (Staphylococcus aureus [4]): >99%
- MIC (Enterococcus faecalis [5]): 0.5 µg/mL (≈ 0.407 µM)
- MIC (Staphylococcus aureus [6]): 0.0313 µg/mL (≈ 0.0255 µM)
- MIC (Enterococcus faecalis [7]): 0.5 µg/mL (≈ 0.407 µM)
- Activity (Staphylococcus aureus [8]): Active
- Activity [9]: Non-Toxic
- Activity (Staphylococcus aureus [10]): Active
- Activity (Pseudomonas aeruginosa): inactive
- MIC (Enterococcus faecalis [11]): 0.25 µg/mL (≈ 0.203 µM)
- viability at 24 h [12]: ≥ 80%
- Activity (Staphylococcus aureus [13]): Active
- Ratio (Staphylococcus aureus [14]): <4
- MIC [15]: < 0.0625 µg/mL
- Activity (Staphylococcus aureus [16]): Active
- MIC [17]: 0.125 µg/mL (≈ 0.102 µM)
- MIC (Enterococcus faecalis [18]): 0.5 µg/mL (≈ 0.407 µM)
- MIC (Enterococcus faecalis [19]): 1 µg/mL (≈ 0.813 µM)
- Activity [20]: Non-Toxic
- MIC (Staphylococcus aureus [21]): 0.5 µg/mL (≈ 0.407 µM)
- Activity (Staphylococcus aureus [22]): Active
- Activity (Staphylococcus aureus [23]): 121.7 um
- MIC [24]: < 0.0625 µg/mL
- MIC (Bacillus cereus): 0.5 µg/mL (≈ 0.407 µM)
- Activity (Staphylococcus aureus [25]): Active
- Activity (A549 [26]): Non-Toxic
- Activity (Staphylococcus aureus [27]): Active
- Activity (Staphylococcus aureus [28]): 92.3 um
- MIC (Staphylococcus aureus [29]): 0.125 µg/mL (≈ 0.102 µM)
- Activity (Oryctolagus cuniculus): Non-Toxic
- MIC (Staphylococcus aureus [30]): < 0.0625 µg/mL
- MIC (Enterococcus faecalis [31]): 0.5 µg/mL (≈ 0.407 µM)
- MIC (Staphylococcus aureus [32]): 0.0313 µg/mL (≈ 0.0255 µM)
- Activity (A549 [33]): Non-Toxic
- Ratio (Staphylococcus aureus [34]): <4
- MIC [35]: < 0.0625 µg/mL
- viability at 24 h [36]: ≥ 80%
- Activity (Staphylococcus aureus [37]): Active
- Activity (Staphylococcus aureus [38]): >=2 deltalog10CFU/ml

Structure (SMILES): COC(=O)Nc1nc2ccc(C(=O)c3cccs3)cc2[nH]1 [NOCODAZOLE]
- Activity [39]: Toxic
- Activity (A549 [40]): Toxic
